Measured values published in PubChem BioAssay.
Records with an inconclusive call do not appear. The source made the active and inactive calls.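 Rule for the calls, unless noted: active = inhibition over a set limit, the all-compound mean plus 3 SD, in both replicate runs; inconclusive = over that limit in just one replicate run; inactive = at or under that limit in both runs.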

Columns and labels:
[1] = S. cerevisiae growth inhibition in permissive medium (OD615), pilot counter-assay for S. cerevisiae lifespan shortening project, permissive growth control (AID 705;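 active = growth inhibition above 25% in both replicates, a cutoff set 3 SD above the mean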); conditions: OD615, 24 h, at 10 µM, stronger effect = higher value
How it was run: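 System: Engineered DeaD yeast | Buffer or medium: SC raffinose/galactose permissive medium | Incubation: Cells pre-grown 4 h, then 24 h compound exposure, 30 °C humidified | Measured by: Absorbance (optical density) at 615 nm | Read-out: Reduction in yeast growth (OD615)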

[2] = S. cerevisiae growth inhibition in restrictive medium, OD615, pilot screen, restrictive growth control, yeast lifespan reduction project (AID 706;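 active = growth inhibition above a set limit, 3 SD over mean compound inhibition, in both replicates, cut at about 43% in these data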;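 note: modified DeaD lifespan yeast strain shifted to restrictive glucose medium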); conditions: OD615, 48 h, at 10 µM, stronger effect = higher value
How it was run: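 Material: modified S. cerevisiae; Medium: glucose-based CSMM-D restrictive medium; Compound dosing: one concentration, 10 µM final, 0.25% DMSO; Incubation: 48 h compound exposure at 30 °C; Measured by: OD615.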

[3] = doxorubicin toxicity protection in MRP-1 cells – H69AR cells, CellTiter-Glo, duplicate, MRP-1 activator project, pilot screen (AID 807;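 active = viability increase at or above a cutoff of the median across tested compounds plus 3 SD, cut at about 8.5% in these data, passing the limit was not always enough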;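 note: compound pretreatment 18-22 h then 72 h combined with doxorubicin; 0% = doxorubicin alone and 100% = vehicle without doxorubicin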); conditions: H69AR viability with doxorubicin, CellTiter-Glo luminescence; at 10 µM; stronger effect = higher value
[4] = viability of HCT116 without oncogenic beta-catenin – human colon tumor cells, pilot screen (AID 823;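 active = cell viability at or below a set limit in both duplicate runs, the limit being the all-compound median minus 4 SD, cut at about 23% in these data, passing the limit was not always enough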;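 note: 0% = wells killed by 20 µM Hyamine and 100% = untreated DMSO cell wells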); conditions: HCT116 beta-catenin knockout viability, CellTiter-Glo, 60 h; at 10 µM; stronger effect = lower value
[5] = viability of PTEN-null HCT116 cells – cell-based, HCT116 clonal line, CellTiter-Glo, pilot screen (AID 824;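 active = viability at or below 27.92% in each of two runs, the all-compound median minus 4 SD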;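 note: 0% = 20 µM Hyamine control and 100% = vehicle cell control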); conditions: HCT116 PTEN-deleted viability, 60 h, at 10 µM, stronger effect = lower value
[6] = RAM pathway blockade in budding yeast – dse1pr::URA3 reporter, 5-FOA selection, pilot screen (AID 869);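 note: 0% = DMSO wells with no growth and 100% = 10 µM 1-NA-PP1 with full growth; RAM network block rescues cells from 5-FOA so hits raise OD615 growth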; conditions: S. cerevisiae dse1pr::URA3 5-FOA growth, OD615, 2 d; at 10 µM; stronger effect = higher value; strain carries analog-sensitive mutant Cbk1 kinase
[7] = RAM signaling pathway blockade in yeast – S. cerevisiae, Pdr1DBD-CYC8 efflux-inhibited sensitized strain, primary screen (AID 1298;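 active = RAM network inhibition above 8.4% in each of two replicates, 3 SD over the compound average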;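 note: 0% = DMSO untreated cells without growth and 100% = 10 µM 1-NA-PP1 full growth; higher means more yeast growth rescued from 5-FOA killing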); conditions: S. cerevisiae cbk1-as DSE1-URA3 strain, 5-FOA growth OD615, 2 d; at 50 µM; stronger effect = higher value

Cc1cc(-c2c(C)n([O-])c(C)c(C)[n+]2=O)ccc1F
inactive: growth inhibition [1] -10.8% | growth inhibition [2] -3.75% | viability increase [3] 0.1% | viability [4] 102% | viability [5] 98.2% | inhibition [6] 1.03% | RAM network inhibition [7] 0.32%

CCOC(=O)N1CCC(NC(=O)CN2C(=O)CSc3ncccc32)CC1
inactive: growth inhibition [1] 0.38% | growth inhibition [2] -5.29% | viability increase [3] -0.23% | viability [4] 104% | viability [5] 99% | inhibition [6] 2.81% | RAM network inhibition [7] 1.48%

O=C(Cn1c(=O)sc2ccccc21)N1CCOCC1
inactive: growth inhibition [1] -1.21% | growth inhibition [2] -4.46% | viability increase [3] -1.06% | viability [4] 95.5% | viability [5] 102% | inhibition [6] 0.485% | RAM network inhibition [7] 0.67%

COc1cc2[nH]c(=O)n(CCCC(=O)NCCc3ccccc3)c(=O)c2cc1OC
inactive: growth inhibition [1] -4.08% | growth inhibition [2] -7.02% | viability increase [3] -3.37% | viability [4] 99% | viability [5] 94.5% | inhibition [6] 3.42% | RAM network inhibition [7] 2.87%

O=C(CSc1ccc2nnc(-c3ccccn3)n2n1)NCc1ccc2c(c1)OCO2
inactive: growth inhibition [1] -0.545% | growth inhibition [2] 21.4% | viability increase [3] -3.68% | viability [4] 91.6% | viability [5] 91.7% | inhibition [6] 2.51% | RAM network inhibition [7] 1.66%

CCn1c(=O)c2cc(C(=O)N3CCN(C(=O)c4ccco4)CC3)sc2c2ccccc21
inactive: growth inhibition [1] -1.96% | growth inhibition [2] -0.815% | viability increase [3] -3.68% | viability [4] 84% | viability [5] 86.3% | inhibition [6] 2.02% | RAM network inhibition [7] 7.64%

CC(C)N(CCc1ccncc1)C(=O)Nc1ccc(Cl)c(Cl)c1
inactive: growth inhibition [1] -4.55% | growth inhibition [2] -1.79% | viability increase [3] -0.23% | viability [4] 81.1% | viability [5] 87.8% | inhibition [6] 2.42% | RAM network inhibition [7] 3.94%

CCN(CCNS(=O)(=O)c1ccc2[nH]c(=O)sc2c1)c1ccccc1
inactive: growth inhibition [1] 0.725% | growth inhibition [2] 13% | viability increase [3] -1.31% | viability [4] 99% | viability [5] 87.6% | inhibition [6] 0.01% | RAM network inhibition [7] 2.83%

CCOc1ccc(C2CC(c3ccccc3C)n3ncnc3N2)cc1 (configuration not stated)
inactive: growth inhibition [1] -6.31% | growth inhibition [2] 13.4% | viability increase [3] -1.48% | viability [4] 87.3% | viability [5] 77.4% | inhibition [6] 1.83% | RAM network inhibition [7] -1.78%

Cc1ccc(S(=O)(=O)NCCCN2CCOCC2)c(C)c1
inactive: growth inhibition [1] -5.02% | growth inhibition [2] -7.8% | viability increase [3] -1.19% | viability [4] 96.8% | viability [5] 95.5% | inhibition [6] 2.29% | RAM network inhibition [7] 5.89%

CCOc1ccc2nc(N3CCC(C(=O)N4CCN(c5ccccn5)CC4)CC3)sc2c1
inactive: growth inhibition [1] -4.53% | growth inhibition [2] -8.55% | viability increase [3] -6.17% | viability [4] 50.9% | viability [5] 55.7% | inhibition [6] -0.605% | RAM network inhibition [7] 2.36%

O=C(Nc1ccccc1C(=O)NC(Cc1c[nH]c2ccccc12)C(=O)O)c1ccco1 (configuration not stated)
inactive: growth inhibition [1] -11% | growth inhibition [2] -11.3% | viability increase [3] -2.96% | viability [4] 102% | viability [5] 97.1% | inhibition [6] 0.95% | RAM network inhibition [7] 2.94%

CC(C)CCOC(=O)C1C2C=CC3(CN(Cc4cccs4)C(=O)C13)O2 (configuration not stated)
inactive: growth inhibition [1] -9.53% | growth inhibition [2] 2.99% | viability increase [3] -0.61% | viability [4] 94.3% | viability [5] 91.2% | inhibition [6] 0.305% | RAM network inhibition [7] 2.76%

COc1ccc(C2CC(c3ccc(Cl)cc3)n3nc(N)nc3N2)cc1 (configuration not stated)
inactive: growth inhibition [1] -5.72% | growth inhibition [2] 10.7% | viability increase [3] 2.46% | viability [4] 100% | viability [5] 95.1% | inhibition [6] 3.23% | RAM network inhibition [7] 4.44%

CCOc1ccccc1Nc1nc2ccccc2n2cnnc12
inactive: growth inhibition [1] -17% | growth inhibition [2] -2.87% | viability increase [3] -6.33% | viability [4] 81.6% | viability [5] 85.7% | inhibition [6] 3.04% | RAM network inhibition [7] 6.66%

O=C(NCC1CCCO1)c1ccc2c(c1)C(=O)N(C1CCCCC1)C2=O (configuration not stated)
inactive: growth inhibition [1] -10.7% | growth inhibition [2] -6.06% | viability increase [3] 1.19% | viability [4] 100% | viability [5] 91.5% | inhibition [6] 3.77% | RAM network inhibition [7] 3.57%

COc1ccccc1-c1cc(C(F)(F)F)nc(N2CCN(c3ccccc3)CC2)n1
inactive: growth inhibition [1] -2.88% | growth inhibition [2] -13.6% | viability increase [3] -1.89% | viability [4] 77.5% | viability [5] 78.8% | inhibition [6] 3.9% | RAM network inhibition [7] 4.72%

CC(C)N1CC(O)=C(c2ccccc2)C1=N
inactive: growth inhibition [1] 2.25% | growth inhibition [2] -15.7% | viability increase [3] -0.1% | viability [4] 96.5% | viability [5] 97.2% | inhibition [6] 0.86% | RAM network inhibition [7] 4.5%

CNc1nc(-c2ccc(Cl)cc2)cs1
inactive: growth inhibition [1] -5.83% | growth inhibition [2] -22.5% | viability increase [3] 0.42% | viability [4] 92.1% | viability [5] 87.8% | inhibition [6] 0.94% | RAM network inhibition [7] 0.43%

Cc1ccc(NC(=O)CSC2=C(C#N)C(c3ccc4c(c3)OCO4)C3=C(CCCC3=O)N2)c(C)c1 (configuration not stated)
inactive: growth inhibition [1] 21.3% | viability increase [3] -5.27% | viability [4] 73.7% | viability [5] 72.7% | inhibition [6] 1.4% | RAM network inhibition [7] 5.06%
active: growth inhibition [2] 59.1%

CCOc1ccc(Oc2nc(NCC(C)C)nc(OC)n2)nn1
inactive: growth inhibition [1] -8.33% | growth inhibition [2] 5.96% | viability increase [3] 0.16% | viability [4] 94.8% | viability [5] 91.5% | inhibition [6] 2.14% | RAM network inhibition [7] -1.03%

Cc1nn(C)c(C)c1S(=O)(=O)N(CC(=O)NCCN1CCOCC1)c1ccc(C(C)C)cc1
inactive: growth inhibition [1] -13.5% | growth inhibition [2] -11.8% | viability increase [3] -1.69% | viability [4] 102% | viability [5] 101% | inhibition [6] 1.83% | RAM network inhibition [7] 2.73%

N#C/C(=C(/O)CN1C(=O)c2ccccc2C1=O)c1nc2ccccc2[nH]1
inactive: growth inhibition [1] -9.93% | growth inhibition [2] -4.08% | viability increase [3] 0.55% | viability [4] 100% | viability [5] 94.4% | inhibition [6] 4.51% | RAM network inhibition [7] 4.04%

Cc1onc(-c2ccccc2)c1C(=O)NC(C)C
inactive: growth inhibition [1] -11.8% | growth inhibition [2] -8.11% | viability increase [3] 0.11% | viability [4] 105% | viability [5] 98.8% | inhibition [6] 0.105% | RAM network inhibition [7] 3.45%

O=C1C(C=NCCN2CCOCC2)=C(O)c2ccccc21
inactive: growth inhibition [1] -15.9% | growth inhibition [2] -26.8% | viability increase [3] -1.88% | viability [4] 100% | viability [5] 92.4% | inhibition [6] 2.4% | RAM network inhibition [7] 3.56%

O=C(NC1=NCCS1)C1CC2CCC1C2 (configuration not stated)
inactive: growth inhibition [1] 7.66% | growth inhibition [2] 6.69% | viability increase [3] -2.34% | viability [4] 99.1% | viability [5] 97.1% | inhibition [6] 1.96% | RAM network inhibition [7] 3.02%

COc1ccc(-c2cn3c(C)c(C(=O)NCc4ccc5c(c4)OCO5)sc3n2)cc1
inactive: growth inhibition [1] -4.21% | growth inhibition [2] 7.5% | viability increase [3] -3.02% | viability [4] 99.8% | viability [5] 100% | inhibition [6] 3.06% | RAM network inhibition [7] 3.34%

CCCSc1nnc(Cn2c(=O)sc3ccccc32)n1C
inactive: growth inhibition [1] -15.8% | growth inhibition [2] -38% | viability increase [3] -2.24% | viability [4] 94.3% | viability [5] 87.1% | inhibition [6] 0.415% | RAM network inhibition [7] -0.25%

COc1ccc(S(=O)(=O)Cc2ccc(C(=O)NCc3ccco3)o2)cc1
inactive: growth inhibition [1] -3.02% | growth inhibition [2] -11.6% | viability increase [3] -4.28% | viability [4] 104% | viability [5] 97.4% | inhibition [6] 0.88% | RAM network inhibition [7] 0.47%

O=C(c1c(F)cccc1F)N1CCN(c2cccc(C(F)(F)F)c2)CC1
inactive: growth inhibition [1] -7.33% | growth inhibition [2] -6.87% | viability increase [3] 2.86% | viability [4] 83.8% | viability [5] 82.1% | inhibition [6] 0.955% | RAM network inhibition [7] 4.98%

CCN1CCN(CCNC(=O)c2ccc(CS(=O)(=O)c3c(Cl)cccc3Cl)o2)CC1
inactive: growth inhibition [1] 5.83% | growth inhibition [2] 6.53% | viability increase [3] -1.94% | viability [4] 110% | viability [5] 103% | inhibition [6] 2.98% | RAM network inhibition [7] 1.59%

CCCOc1ccc(S(=O)(=O)NCc2ccc(OC)cc2)cc1
inactive: growth inhibition [1] -0.685% | growth inhibition [2] -1.88% | viability increase [3] -1.41% | viability [4] 103% | viability [5] 103% | inhibition [6] 0.925% | RAM network inhibition [7] 7.26%

Cn1c2c(c3ccccc31)CC/C2=N\O
inactive: growth inhibition [1] 1.57% | growth inhibition [2] 18.9% | viability increase [3] -0.84% | viability [4] 100% | viability [5] 99% | inhibition [6] 1% | RAM network inhibition [7] 1.01%

O=C(c1cc(-c2cccc(O)c2)on1)N1CCc2ccccc2C1
inactive: growth inhibition [1] -7.54% | growth inhibition [2] -17.6% | viability increase [3] 1.48% | viability [4] 114% | viability [5] 99.2% | inhibition [6] 0.005% | RAM network inhibition [7] -2.99%

Cc1c(C(=O)N2CCCCC2)sc(N)c1C#N
inactive: growth inhibition [1] 4.06% | growth inhibition [2] 4.32% | viability increase [3] -0.95% | viability [4] 96% | viability [5] 95.2% | inhibition [6] -0.355% | RAM network inhibition [7] 1.18%

CCC1(C(=O)O)NC(c2cccc(OC)c2O)C2C(=O)N(c3ccccc3)C(=O)C21 (configuration not stated)
inactive: growth inhibition [1] -6.47% | growth inhibition [2] 1.83% | viability increase [3] -2.33% | viability [4] 102% | viability [5] 93.8% | inhibition [6] 3.62% | RAM network inhibition [7] 1.14%
